Activity calls are given as the source filed them. No cut-off for these calls is given here.
Assays:
Type in all cases: functional, cell-based
MCF7 = assay: Anticancer activity against human MCF7 cells assessed as cell survival after 72 hrs by MTT assay
Summary of the method: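 Estrogen receptor-positive human breast cancer line, tested by MTT cytotoxicity assay with chlorambucil as positive control.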

[1] = (§1) Anticancer activity against human MDA-MB-436 cells assessed as cell survival after 72 hrs by MTT assay; details: MDA-MB-436, 72 h
Summary of the method: (§2)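 Estrogen receptor-negative human breast cancer line, exposed to a range of concentrations for 72 h. MTT read-out is expressed as percent cell survival, with chlorambucil as positive control.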

MDA-MB-468 = assay: Anticancer activity against human MDA-MB-468 cells assessed as cell survival after 72 hrs by MTT assay
Summary of the method: (§3)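 Estrogen receptor-negative human breast cancer lines, tested by MTT cytotoxicity assay with chlorambucil as positive control.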

MDA-MB-231 = assay: Anticancer activity against human MDA-MB-231 cells assessed as cell survival after 72 hrs by MTT assay; summary of the method: as §3
MDA-MB-436 = assay: as §1; summary of the method: as §2

Compound	Activity (MCF7)	IC50 [1]	Activity (MDA-MB-468)	Activity (MDA-MB-231)	Activity (MDA-MB-436)	IC50 (MDA-MB-231; MDA-MB-231, 72 h)
C[C@]12CC[C@@H]3c4ccc(O)cc4CC[C@H]3[C@@H]1C[C@@](CO)(CCCCNC(=O)CCCc1ccc(N(CCCl)CCCl)cc1)[C@@H]2O	Active	40 µM	Active	Active		
C[C@]12CC[C@@H]3c4ccc(O)cc4CC[C@H]3[C@@H]1C[C@@](CO)(CCCCCCNC(=O)CCCc1ccc(N(CCCl)CCCl)cc1)[C@@H]2O	Active		Active	Active	Active	
C[C@]12CC[C@@H]3c4ccc(O)cc4CC[C@H]3[C@@H]1C[C@@](CO)(CCCCCCCCNC(=O)CCCc1ccc(N(CCCl)CCCl)cc1)[C@@H]2O	Active		Active	Active	Active	
COC(=O)[C@@]1(CCCCCCNC(=O)CCCc2ccc(N(CCCl)CCCl)cc2)C[C@H]2[C@@H]3CCc4cc(O)ccc4[C@H]3CC[C@]2(C)[C@H]1O	inactive		inactive	Active		
O=C(O)CCCc1ccc(N(CCCl)CCCl)cc1 [CHLORAMBUCIL]	Active	> 160 µM	Active			> 130 µM

Source: ChEMBL document CHEMBL1154940, “Design, synthesis and biological evaluation of estradiol-chlorambucil hybrids as anticancer agents” (Bioorg Med Chem Lett, 2010)
